Data reported in ChEMBL document CHEMBL3745654, “N-Alkylated arylsulfonamides of (aryloxy)ethyl piperidines: 5-HT(7) receptor selectivity versus multireceptor profile” (Bioorg Med Chem, 2016).
Calls of active or inactive are those of the source. No cut-off for these calls is given here.

Experiments:
[1] = Drug metabolism in mouse liver microsomes assessed as retention time of hydroxylated metabolite at 20 uM at pH 7.4 incubated for 15 mins by UPLC/MS analysis in presence of NADPH; type: ADME; conditions: pH 7.4, 0.25 h
Method in brief: (§1)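 Compound (20 µM) incubated with mouse liver microsomes (0.2 mg/ml) in 100 mM potassium phosphate, pH 7.4, 37 °C. Reaction started with NADPH-regenerating system; blank without NADPH run in parallel. Sampling at 5, 15, 30 and 60 min (some to 120 min), in duplicate. Levallorphan internal standard; UPLC/MS quantitation. t1/2 from ln % remaining vs time.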

[2] = tested on: Mus musculus; experiment: Toxicity in Swiss albino mouse assessed as effect on spontaneous locomotor activity at 0.312 to 1.25 mg/kg, ip dosed 60 mins before test measured after 2 to 6 mins; type: organism-based; conditions: in vivo
[3] = tested on: Mus musculus; experiment: Antidepressant-like activity in Swiss albino mouse assessed as reduction in immobility time at 0.312 to 1.25 mg/kg, ip dosed 60 mins before test measured after 6 mins by forced swim test; type: functional, organism-based
Method in brief: (§2)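 Male Swiss albino mice (22–26 g), 7–12 per dose. Compounds dissolved in distilled water and given ip 60 min before test. Each mouse placed for 6 min in a glass cylinder with 10 cm of water at 23–25 °C. Immobility (floating with minimal movement) scored over the last 4 min by a blinded observer. One-way ANOVA with Bonferroni.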

[4] = tested on: Rattus norvegicus; experiment: Pro-cognitive effect in ip dosed Sprague-Dawley rat assessed as amelioration of PCP-induced memory deficit dosed 1 hr and 15 mins before familiarization phase by novel object recognition test; type: functional; conditions: for minimal effective dose: read-out: MED
Method in brief: (§3)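 Male Sprague–Dawley rats (~250 g), 7–12 per group, PCP-induced deficit model. Compounds ip 1 h and 15 min before T1. Day 1: 5-min arena habituation. Day 2: two 3-min trials 1 h apart, with two identical objects, then one replaced by a novel object. Exploration and distance video-tracked; discrimination index computed; ANOVA with Newman–Keuls.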

[5] = tested on: Rattus norvegicus; experiment: Effect on exploratory activity in PCP-treated Sprague-Dawley rat at 1 mg/kg, ip dosed 1 hr and 15 mins before familiarization phase by novel object recognition test; type: functional, organism-based; method in brief: as §3
[6] = tested on: Mus musculus; experiment: Toxicity in Swiss albino mouse assessed as effect on spontaneous locomotor activity at 1.25 mg/kg, ip dosed 60 mins before test measured after 2 to 6 mins; type: organism-based; conditions: in vivo
[7] = tested on: Mus musculus; experiment: Antidepressant-like activity in ip dosed Swiss albino mouse assessed as reduction in immobility time dosed 60 mins before test measured after 6 mins by forced swim test; type: functional; conditions: read-out: MED; method in brief: as §2
[8] = Drug metabolism in mouse liver microsomes assessed as retention time of N-dealkylated metabolite at 20 uM at pH 7.4 incubated for 15 mins by UPLC/MS analysis in presence of NADPH; type: ADME; conditions: pH 7.4, 0.25 h; method in brief: as §1
[9] = target: 5-hydroxytryptamine receptor 2A (Homo sapiens, UniProt P28223); experiment: Antagonist activity at human 5-HT2A receptor expressed in HEK293 cells assessed as inhibition of serotonin-induced inositol-1-phosphate accumulation at 1 uM after 30 mins by HTRF assay; type: functional, cell-based
Method in brief: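 Cellular functional antagonist assay in HEK293 cells stably expressing human 5-HT2A receptor, run externally. Inhibition of control agonist response (serotonin 100 nM) measured with compound at 10^-6 M.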

[10] = target: D(2) dopamine receptor (Homo sapiens, UniProt P14416); experiment: Antagonist activity at human dopamine D2L receptor expressed in HEK293 cells assessed as inhibition of dopamine-induced cAMP level at 1 uM; type: functional, cell-based
Method in brief: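 Cellular functional cAMP antagonist assay in HEK293 cells, run externally. Inhibition of control agonist response (dopamine 30 nM) measured with compound at 10^-6 M.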

[11] = target: D(3) dopamine receptor (Homo sapiens) (UniProt P35462); experiment: […] human dopamine D3 receptor expressed in CHO cells assessed as inhibition of dopamine-induced cAMP level at 1 uM after 30 mins by HTRF method; type: cell-based
[12] = tested on: Mus musculus; experiment: Toxicity in Swiss albino mouse assessed as effect on spontaneous locomotor activity at 1.25 to 5 mg/kg, ip dosed 60 mins before test measured after 2 to 6 mins; type: organism-based; conditions: in vivo
[13] = tested on: Mus musculus; experiment: Antidepressant-like activity in Swiss albino mouse assessed as reduction in immobility time at 1.25 to 5 mg/kg, ip dosed 60 mins before test measured after 6 mins by forced swim test; type: functional, organism-based; method in brief: as §2

5-hydroxytryptamine receptor 2A, sequence (P28223 whole entry): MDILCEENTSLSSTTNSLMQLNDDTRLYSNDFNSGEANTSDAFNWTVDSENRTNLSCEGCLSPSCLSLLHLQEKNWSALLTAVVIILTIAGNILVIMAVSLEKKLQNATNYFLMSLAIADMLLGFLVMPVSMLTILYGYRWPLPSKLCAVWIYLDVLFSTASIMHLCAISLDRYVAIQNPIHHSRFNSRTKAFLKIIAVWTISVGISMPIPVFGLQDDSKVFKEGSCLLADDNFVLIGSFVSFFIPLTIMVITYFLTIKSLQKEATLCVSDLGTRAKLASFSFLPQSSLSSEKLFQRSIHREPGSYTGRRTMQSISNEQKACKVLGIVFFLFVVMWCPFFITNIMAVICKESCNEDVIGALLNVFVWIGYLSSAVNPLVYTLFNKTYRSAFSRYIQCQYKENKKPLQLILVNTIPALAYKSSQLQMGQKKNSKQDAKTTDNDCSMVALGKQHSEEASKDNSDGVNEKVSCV
D(2) dopamine receptor, sequence (P14416 whole entry): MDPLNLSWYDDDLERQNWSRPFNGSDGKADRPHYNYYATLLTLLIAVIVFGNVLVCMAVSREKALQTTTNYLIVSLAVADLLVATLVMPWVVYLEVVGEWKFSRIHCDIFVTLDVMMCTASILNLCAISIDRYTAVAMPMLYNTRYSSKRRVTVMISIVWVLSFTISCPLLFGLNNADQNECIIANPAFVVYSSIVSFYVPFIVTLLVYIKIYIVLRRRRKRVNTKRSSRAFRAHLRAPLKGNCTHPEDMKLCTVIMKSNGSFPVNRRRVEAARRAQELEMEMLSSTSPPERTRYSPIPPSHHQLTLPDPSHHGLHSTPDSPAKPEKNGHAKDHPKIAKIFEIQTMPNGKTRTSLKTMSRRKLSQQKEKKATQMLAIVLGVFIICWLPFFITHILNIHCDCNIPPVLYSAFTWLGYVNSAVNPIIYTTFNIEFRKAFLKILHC
D(3) dopamine receptor (Homo sapiens), sequence (P35462 whole entry): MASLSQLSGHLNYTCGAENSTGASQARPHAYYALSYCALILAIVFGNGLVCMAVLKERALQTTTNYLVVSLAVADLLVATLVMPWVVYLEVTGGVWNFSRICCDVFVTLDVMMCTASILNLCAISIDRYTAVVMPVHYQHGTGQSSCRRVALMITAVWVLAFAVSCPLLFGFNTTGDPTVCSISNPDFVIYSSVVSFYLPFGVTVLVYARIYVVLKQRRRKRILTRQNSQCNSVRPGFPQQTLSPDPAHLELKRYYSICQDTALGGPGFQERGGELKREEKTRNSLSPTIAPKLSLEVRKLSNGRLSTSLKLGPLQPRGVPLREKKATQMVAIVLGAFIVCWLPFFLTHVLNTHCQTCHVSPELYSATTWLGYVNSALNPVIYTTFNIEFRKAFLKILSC

| Compound | Retention_time [1] [min] | Activity [2] | Activity [3] | Activity [4] | minimal effective dose [4] [mg/kg] | Activity [5] | Activity [6] | minimal effective dose [7] [mg/kg] | Retention_time [8] [min] | inhibition [9] [%] | inhibition [10] [%] | inhibition [11] [%] | Activity [12] | Activity [13] |
| --- | --- | --- | --- | --- | --- | --- | --- | --- | --- | --- | --- | --- | --- | --- |
| CN(C1CCN(CCOc2ccccc2C(C)(C)C)CC1)S(=O)(=O)c1cnn(C)c1 | 4.09 | Non-toxic | Active | – | – | – | – | – | – | – | – | – | – | – |
| Cn1cc(S(=O)(=O)N(CC2CC2)C2CCN(CCOc3ccccc3C(C)(C)C)CC2)cn1 | 4.72 | – | – | Dose-dependent effect | 1 | inactive | Non-toxic | 1.25 | – | – | – | – | – | – |
| Cn1cc(S(=O)(=O)N(CC2CC2)C2CCN(CCOc3ccccc3-c3ccccc3)CC2)cn1 | – | – | – | Dose-dependent effect | 1 | inactive | Non-toxic | 1.25 | 4.59 | 94 | 94 | > 91 | – | – |
| CN(C1CCN(CCOc2ccccc2-c2ccccc2)CC1)S(=O)(=O)c1cnn(C)c1 | – | – | – | – | – | – | – | – | 4.64 | 85 | 93 | > 91 | Non-toxic | Active |
